One compound from ChEMBL document CHEMBL1137302 (J Med Chem, 2006) can be followed below.

The species named for data set [1] is Mustela putorius furo. As to the kind of experiment: Induction of emesis in ferret. In kind it is functional, organism-based.
The species entered for data set [2] is Mustela putorius furo. In words: Induction of nausea in ferret. In kind it is functional, organism-based.
Data set [3] in a line: Agonist activity at ferret D4 receptor in HEK293 cells coexpressing G-alpha-qo5 by FLIPR relative to dopamine. Format: functional, Mustela putorius furo.
Data set [4] deals with D(2) dopamine receptor (Rattus norvegicus) (UniProt P61169). In words: Agonist activity at rat D2 receptor in HEK293 cells coexpressing G-alpha-qo5 by FLIPR relative to dopamine upto 10 uM. Format: functional, cell-based. A digest of the protocol: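 Ca2+ flux by FLIPR in HEK cells cotransfected with the D2 receptor (human, ferret or rat) plus chimeric G protein Gqo5.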

For data set [5], the target named is T1, D(4) dopamine receptor (Homo sapiens) (UniProt P21917).
T1 sequence (whole entry): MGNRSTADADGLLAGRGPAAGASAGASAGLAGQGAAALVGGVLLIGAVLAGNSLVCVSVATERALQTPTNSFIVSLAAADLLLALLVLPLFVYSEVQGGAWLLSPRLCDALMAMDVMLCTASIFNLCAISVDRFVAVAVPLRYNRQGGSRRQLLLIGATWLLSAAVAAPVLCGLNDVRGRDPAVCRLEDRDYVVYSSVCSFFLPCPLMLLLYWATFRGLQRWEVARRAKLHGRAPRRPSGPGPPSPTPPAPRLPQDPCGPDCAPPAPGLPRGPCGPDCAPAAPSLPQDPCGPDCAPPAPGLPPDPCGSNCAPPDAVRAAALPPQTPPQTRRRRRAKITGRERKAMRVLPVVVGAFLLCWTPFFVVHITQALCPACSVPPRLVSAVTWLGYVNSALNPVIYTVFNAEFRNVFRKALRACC
As to the kind of experiment: Activity at human D4.4 receptor in HEK293 cells co-expressing Galphaqo5 by FLIPR. In kind it is functional, cell-based. The conditions noted are these: filed as agonist.

Another data set has as its target T2, D(4) dopamine receptor (Homo sapiens, UniProt P21917).
T2 sequence (P21917 whole entry): T1 sequence (whole entry)
In words: Displacement of [3H]A369508 from human D4 receptor expressed in HEK293 cell membrane. Format: cell membranes.

The target in data set [6] is Phosphodiesterase 3 (Homo sapiens) (UniProt Q14432+Q13370). As to the kind of experiment: Activity at PDE3 at 10 uM. Format: protein assay. The procedure, abridged:
(§1)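 Broad selectivity panel (over 70 receptors, ion channels and neuronal receptors, PDE1-6 included) run at a single 10 µM concentration.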

In data set [7] the target is cGMP-specific 3',5'-cyclic phosphodiesterase (Homo sapiens) (UniProt O76074). In words: Activity at PDE5 at 10 uM. The procedure, abridged: as §1
Data set [8] in a line: Bioavailability in rat at 1 mg/kg, sc. In kind it is ADME, organism-based. The conditions noted are these: in vivo. A digest of the protocol:
(§2)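 Single 1 mg/kg dose given iv, sc or orally to Sprague-Dawley rats, dogs and monkeys; plasma concentrations followed over time (mean ± SEM, n = 3). Cmax, AUC, half-life, clearance and bioavailability calculated from the curves.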

The nature of data set [9]: Bioavailability in dog at 1 mg/kg, po. In kind it is ADME, organism-based, Canis lupus familiaris. The conditions noted are these: in vivo. A digest of the protocol: as §2
The nature of data set [10]: AUC in rat at 1 mg/kg, sc. In kind it is ADME, organism-based. Also noted: dose 1 mg/kg, route subcutaneous. The conditions noted are these: plasma. The procedure, abridged: as §2
A short description of data set [11]: AUC in rat at 1 mg/kg, po. In kind it is ADME, organism-based. Also noted: dose 1 mg/kg, route oral. The following applies: plasma. A digest of the protocol: as §2
The target in a further data set is hERG (Homo sapiens, UniProt Q12809). As to the kind of experiment: Blockade of current at hERG expressed in HEK293 cells at 3 ug/mL. Format: cell-based. The following applies: HEK293 cells that express hERG. A digest of the protocol: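 hERG stably expressed in HEK293 cells; whole-cell voltage clamp. Pipette: K aspartate/KCl/EGTA/MgATP, pH 7.3. Bath: NaCl-based HEPES, pH 7.4. Compound dissolved in DMSO (≤0.1%), one concentration per cell. Steps to -25 to +50 mV for 3 s, then -50 mV for 4 s, from -80 mV every 15 s; tail current measured against DMSO vehicle.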

The subject of data set [12] is D(2) dopamine receptor (Mustela putorius furo). In words: Agonist activity at ferret D2 receptor in HEK293 cells coexpressing Galphaqo5 by FLIPR relative to dopamine upto 10 uM.

pKi: −log10 of the molar value. Activity calls are given as the source filed them. No cut-off for these calls is given here.

Chain of hERG (Q12809 whole entry): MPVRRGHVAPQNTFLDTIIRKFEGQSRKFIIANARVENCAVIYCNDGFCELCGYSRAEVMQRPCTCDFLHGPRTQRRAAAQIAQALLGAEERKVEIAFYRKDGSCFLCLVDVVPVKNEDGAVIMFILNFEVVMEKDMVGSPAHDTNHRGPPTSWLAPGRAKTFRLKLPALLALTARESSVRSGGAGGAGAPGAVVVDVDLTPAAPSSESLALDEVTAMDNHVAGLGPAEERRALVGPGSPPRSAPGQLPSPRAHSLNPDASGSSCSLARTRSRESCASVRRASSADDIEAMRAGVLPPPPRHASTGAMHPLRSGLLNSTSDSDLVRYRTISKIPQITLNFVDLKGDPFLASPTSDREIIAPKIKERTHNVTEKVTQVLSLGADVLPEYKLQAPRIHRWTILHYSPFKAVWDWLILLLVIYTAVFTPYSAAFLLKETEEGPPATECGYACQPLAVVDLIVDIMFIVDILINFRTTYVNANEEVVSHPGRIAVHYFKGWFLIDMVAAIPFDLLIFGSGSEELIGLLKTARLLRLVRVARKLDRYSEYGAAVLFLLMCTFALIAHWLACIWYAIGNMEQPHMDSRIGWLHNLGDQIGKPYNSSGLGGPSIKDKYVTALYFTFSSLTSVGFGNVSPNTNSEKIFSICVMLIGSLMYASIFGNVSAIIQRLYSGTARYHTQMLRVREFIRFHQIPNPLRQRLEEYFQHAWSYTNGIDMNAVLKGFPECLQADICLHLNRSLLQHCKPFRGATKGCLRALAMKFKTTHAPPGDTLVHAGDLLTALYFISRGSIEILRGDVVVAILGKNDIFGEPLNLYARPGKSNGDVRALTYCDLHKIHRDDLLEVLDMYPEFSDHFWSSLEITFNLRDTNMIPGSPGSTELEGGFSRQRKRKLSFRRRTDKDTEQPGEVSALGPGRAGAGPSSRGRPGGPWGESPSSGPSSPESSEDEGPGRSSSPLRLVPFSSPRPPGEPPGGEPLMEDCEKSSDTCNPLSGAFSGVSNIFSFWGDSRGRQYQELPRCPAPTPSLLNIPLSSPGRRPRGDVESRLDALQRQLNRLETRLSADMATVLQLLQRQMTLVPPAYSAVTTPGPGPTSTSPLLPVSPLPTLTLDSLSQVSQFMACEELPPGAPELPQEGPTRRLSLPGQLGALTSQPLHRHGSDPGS
Chain of D(2) dopamine receptor (Rattus norvegicus) (P61169 whole entry): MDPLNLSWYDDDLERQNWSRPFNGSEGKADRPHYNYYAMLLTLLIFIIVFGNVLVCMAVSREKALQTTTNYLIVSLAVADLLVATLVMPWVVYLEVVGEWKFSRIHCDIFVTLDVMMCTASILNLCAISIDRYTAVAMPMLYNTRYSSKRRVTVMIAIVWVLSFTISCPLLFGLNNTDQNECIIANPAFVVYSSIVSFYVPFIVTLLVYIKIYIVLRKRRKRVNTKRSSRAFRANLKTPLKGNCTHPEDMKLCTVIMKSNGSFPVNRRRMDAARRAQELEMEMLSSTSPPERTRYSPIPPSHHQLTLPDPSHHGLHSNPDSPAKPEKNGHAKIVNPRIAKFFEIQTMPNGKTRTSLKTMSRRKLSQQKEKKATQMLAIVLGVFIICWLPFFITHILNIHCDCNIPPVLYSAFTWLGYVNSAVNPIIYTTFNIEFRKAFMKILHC

With `Cc1cccc(C(=O)NCN2CCC(c3cccc[n+]3[O-])CC2)c1`, the outcome (in the data set filed under Mustela putorius furo [1]; in the data set listed under Mustela putorius furo [2]; in data set [4]; in [6]; in data set [7]; in data set [12]) was inactive. In data set [3], this compound registered an Efficacy of 76%. In addition, the Activity entry in [5] is “Agonist”. In addition, on D(4) dopamine receptor, the negative-log Ki (pKi) is 5.84. The results for the bioavailability in [8] and in data set [9] were 84% and 85%, respectively. Moreover, the AUC in data set [10] came to 1140 ng·h/mL; in data set [11], 922 ng·h/mL. For the same compound, the inhibition at 3 ug/mL at hERG came out at 14.5%.
